Source: ChEMBL document CHEMBL5705902, “Role of G Protein-Coupled Receptor Kinases 2 and 3 in μ-Opioid Receptor Desensitization and Internalization” (Mol Pharmacol, 2015)
Activity calls are given as the source filed them. The calls are words filed in the database; no cut-off is given here.

Tests used:
[1] = molecular target: Mu-type opioid receptor (Rattus norvegicus) (UniProt P33535); assay: Inhibition of HA-tagged rat MOPr in HEK293 cells assessed as reduction in DAMGO induced MOPr internalization level at 30 uM preincubated for 30 mins by confocal microscopy analysis; assay type: functional, cell-based
Summary of the method: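 HA-MOPr HEK 293 cells were prelabeled with anti-HA at 4°C for 1 h, then given inhibitor (30 μM) 30 min at 37°C and DAMGO 10 μM. Cells were stained with a fluorescein secondary and Hoechst and imaged by confocal microscopy (63× oil); repeated 3 times.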
Target sequence in this assay (P33535 whole entry): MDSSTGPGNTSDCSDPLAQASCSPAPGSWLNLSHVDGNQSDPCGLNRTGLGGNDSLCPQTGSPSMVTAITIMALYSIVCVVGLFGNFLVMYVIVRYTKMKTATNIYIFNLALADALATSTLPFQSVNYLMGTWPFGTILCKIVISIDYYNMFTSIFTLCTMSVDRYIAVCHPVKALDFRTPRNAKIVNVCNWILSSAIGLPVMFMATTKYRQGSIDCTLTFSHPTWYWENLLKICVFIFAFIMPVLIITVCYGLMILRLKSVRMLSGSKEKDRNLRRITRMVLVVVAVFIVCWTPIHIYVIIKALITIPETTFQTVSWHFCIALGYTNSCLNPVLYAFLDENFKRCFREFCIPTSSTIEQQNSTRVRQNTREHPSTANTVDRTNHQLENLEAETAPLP

[2] = molecular target: Tyrosine-protein kinase SYK (Homo sapiens) (UniProt P43405); assay: Inhibition of human SYK assessed as remaining activity at 1 uM in presence of 32ATP relative to control
Summary of the method: (§1)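 Express panel of 52 purified human kinases run in vitro. Kinase activity was measured directly by a radioactive filter-binding assay with ³²ATP, at ATP levels at or below each kinase's calculated Km for ATP. The compound was tested at 1 μM. Each assay was run in duplicate, and activity is given as the mean percentage (with S.D.) of activity without inhibitor.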

[3] = molecular target: High affinity nerve growth factor receptor (Homo sapiens) (UniProt P04629); assay: Inhibition of human TrkA assessed as remaining activity at 1 uM in presence of 32ATP relative to control; summary of the method: as §1
[4] = molecular target: Glycogen synthase kinase-3 beta (Homo sapiens) (UniProt P49841); assay: Inhibition of human GSK3b assessed as remaining activity at 1 uM in presence of 32ATP relative to control; summary of the method: as §1
Glycogen synthase kinase-3 beta (Homo sapiens), sequence (P49841 whole entry, looked up): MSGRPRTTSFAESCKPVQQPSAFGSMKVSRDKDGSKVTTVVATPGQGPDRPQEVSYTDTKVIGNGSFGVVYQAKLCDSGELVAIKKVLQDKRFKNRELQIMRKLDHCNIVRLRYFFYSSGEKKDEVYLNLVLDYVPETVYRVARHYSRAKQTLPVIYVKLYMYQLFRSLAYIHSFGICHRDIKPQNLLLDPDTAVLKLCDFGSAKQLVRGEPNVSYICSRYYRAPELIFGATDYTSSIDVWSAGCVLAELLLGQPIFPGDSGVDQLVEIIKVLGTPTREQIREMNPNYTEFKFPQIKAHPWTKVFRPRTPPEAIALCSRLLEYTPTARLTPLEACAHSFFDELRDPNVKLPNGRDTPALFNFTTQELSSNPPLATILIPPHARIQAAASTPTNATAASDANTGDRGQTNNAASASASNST

[5] = molecular target: Ribosomal protein S6 kinase alpha-5 (Homo sapiens) (UniProt O75582); assay: Inhibition of human MSK1 at 1 uM in presence of 32ATP relative to control; summary of the method: as §1
Ribosomal protein S6 kinase alpha-5 (Homo sapiens), sequence (O75582 whole entry, looked up): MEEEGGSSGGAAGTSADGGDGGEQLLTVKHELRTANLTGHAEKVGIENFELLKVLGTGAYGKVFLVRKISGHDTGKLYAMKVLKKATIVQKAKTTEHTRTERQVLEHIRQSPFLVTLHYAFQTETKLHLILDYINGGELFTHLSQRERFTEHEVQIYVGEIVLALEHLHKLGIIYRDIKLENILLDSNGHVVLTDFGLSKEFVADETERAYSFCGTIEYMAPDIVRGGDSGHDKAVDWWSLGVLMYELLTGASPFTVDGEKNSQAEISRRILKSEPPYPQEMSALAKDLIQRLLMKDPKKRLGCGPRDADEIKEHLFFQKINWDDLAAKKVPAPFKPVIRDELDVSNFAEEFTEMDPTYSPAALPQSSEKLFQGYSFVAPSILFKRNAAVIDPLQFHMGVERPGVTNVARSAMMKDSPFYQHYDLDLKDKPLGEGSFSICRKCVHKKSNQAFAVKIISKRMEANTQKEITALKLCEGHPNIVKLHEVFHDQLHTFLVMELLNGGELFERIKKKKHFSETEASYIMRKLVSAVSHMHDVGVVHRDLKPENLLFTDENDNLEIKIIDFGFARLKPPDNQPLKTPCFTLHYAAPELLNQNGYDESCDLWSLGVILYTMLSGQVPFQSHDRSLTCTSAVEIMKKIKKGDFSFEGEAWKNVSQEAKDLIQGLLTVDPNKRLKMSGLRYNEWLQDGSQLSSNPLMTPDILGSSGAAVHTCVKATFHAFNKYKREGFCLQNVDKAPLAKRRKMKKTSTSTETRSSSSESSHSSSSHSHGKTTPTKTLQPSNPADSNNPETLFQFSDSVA

[6] = molecular target: Insulin-like growth factor 1 receptor (Homo sapiens) (UniProt P08069); assay: Inhibition of human IGF1R assessed as remaining activity at 1 uM in presence of 32ATP relative to control; summary of the method: as §1
[7] = molecular target: Serine/threonine-protein kinase STK11 (Homo sapiens) (UniProt Q15831); assay: Inhibition of human LKB1 assessed as remaining activity at 1 uM in presence of 32ATP relative to control; summary of the method: as §1
Homo sapiens [8] = organism: Homo sapiens; assay: Inhibition of human AMPK assessed as remaining activity at 1 uM in presence of 32ATP relative to control
Summary of the method: (§2)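 Express screen of 52 purified human kinases run as a radioactive filter-binding assay with 32ATP, at 1 μM inhibitor. ATP was at or below each kinase's calculated Km. Activity is given as percent of the activity without inhibitor. Run in duplicate; mean with S.D.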

[9] = molecular target: Serine/threonine-protein kinase Nek6 (Homo sapiens) (UniProt Q9HC98); assay: Inhibition of human NEK6 assessed as remaining activity at 1 uM in presence of 32ATP relative to control; summary of the method: as §1
[10] = molecular target: Dual specificity mitogen-activated protein kinase kinase 1 (Homo sapiens) (UniProt Q02750); assay: Inhibition of human MKK1 assessed as remaining activity at 1 uM in presence of 32ATP relative to control; summary of the method: as §1
[11] = molecular target: Eukaryotic elongation factor 2 kinase (Homo sapiens) (UniProt O00418); assay: Inhibition of human EF2K assessed as remaining activity at 1 uM in presence of 32ATP relative to control; summary of the method: as §2
[12] = molecular target: G protein-coupled receptor kinase 5 (Bos taurus) (UniProt P43249); assay: Inhibition of C-terminal truncations tagged bovine GRK5 at 125 uM in the presence of ATP
[13] = molecular target: Calcium/calmodulin-dependent protein kinase kinase 2 (Homo sapiens) (UniProt Q96RR4); assay: Inhibition of human CAMKKb assessed as remaining activity at 1 uM in presence of 32ATP relative to control; summary of the method: as §2
[14] = molecular target: Mu-type opioid receptor (Rattus norvegicus) (UniProt P33535); assay: Inhibition of HA-tagged rat MOPr in HEK293 cells assessed as DAMGO induced MOPr phosphorylation at Ser375 level at 30 uM preincubated for 30 mins by western blot analysis; assay type: functional, cell-based
Summary of the method: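 Serum-starved HEK 293 cells stably expressing HA-rat MOPr were pretreated with inhibitor for 30 min, then DAMGO 10 μM for 5 min. Receptor was enriched on WGA-agarose overnight at 4°C and blotted for pSer375. Densitometry was done in duplicate and normalized to total HA-MOPr; n = 3.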
Target sequence in this assay (P33535 whole entry): as the sequence (P33535 whole entry) above

Homo sapiens [15] = organism: Homo sapiens; assay: Inhibition of human VEGFR assessed as remaining activity at 1 uM in presence of 32ATP relative to control; summary of the method: as §1
[16] = molecular target: Mu-type opioid receptor (Rattus norvegicus) (UniProt P33535); assay: Inhibition of MOPr desensitization in wistar rat LC neuron cells assessed as reduction in the morphine induced desensitization at 30 uM incubated for 15 mins; assay type: functional, cell-based
Target sequence in this assay (P33535 whole entry): as above

[17] = molecular target: Mitogen-activated protein kinase kinase kinase 7 (Homo sapiens) (UniProt O43318); assay: Inhibition of human TAK1 assessed as remaining activity at 1 uM in presence of 32ATP relative to control; summary of the method: as §1
Mitogen-activated protein kinase kinase kinase 7 (Homo sapiens), sequence (O43318 whole entry): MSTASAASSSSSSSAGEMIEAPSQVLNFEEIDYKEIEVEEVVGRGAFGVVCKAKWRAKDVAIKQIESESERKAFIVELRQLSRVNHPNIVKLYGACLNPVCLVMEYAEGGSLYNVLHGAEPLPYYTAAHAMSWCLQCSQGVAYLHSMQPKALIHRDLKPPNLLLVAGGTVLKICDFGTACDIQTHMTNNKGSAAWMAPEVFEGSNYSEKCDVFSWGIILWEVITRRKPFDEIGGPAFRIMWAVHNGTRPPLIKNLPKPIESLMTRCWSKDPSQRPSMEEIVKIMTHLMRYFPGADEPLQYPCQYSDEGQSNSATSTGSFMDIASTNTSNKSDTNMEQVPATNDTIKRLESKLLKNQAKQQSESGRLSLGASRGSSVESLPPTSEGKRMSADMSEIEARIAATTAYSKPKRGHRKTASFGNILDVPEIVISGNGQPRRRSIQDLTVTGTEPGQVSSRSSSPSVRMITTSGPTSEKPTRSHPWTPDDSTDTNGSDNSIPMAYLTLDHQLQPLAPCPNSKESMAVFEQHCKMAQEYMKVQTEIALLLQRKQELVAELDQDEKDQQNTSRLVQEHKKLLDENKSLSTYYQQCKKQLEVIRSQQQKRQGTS

[18] = molecular target: Mitogen-activated protein kinase; ERK1/ERK2 (Homo sapiens) (UniProt P27361+P28482); assay: Inhibition of ERK1/2 (unknown origin) at 1 uM in presence of 32ATP relative to control; assay type: protein assay; summary of the method: as §2
[19] = molecular target: Homeodomain-interacting protein kinase 2 (Homo sapiens) (UniProt Q9H2X6); assay: Inhibition of human HIPK2 assessed as remaining activity at 1 uM in presence of 32ATP relative to control; summary of the method: as §1
Homeodomain-interacting protein kinase 2 (Homo sapiens), sequence (Q9H2X6 whole entry, looked up): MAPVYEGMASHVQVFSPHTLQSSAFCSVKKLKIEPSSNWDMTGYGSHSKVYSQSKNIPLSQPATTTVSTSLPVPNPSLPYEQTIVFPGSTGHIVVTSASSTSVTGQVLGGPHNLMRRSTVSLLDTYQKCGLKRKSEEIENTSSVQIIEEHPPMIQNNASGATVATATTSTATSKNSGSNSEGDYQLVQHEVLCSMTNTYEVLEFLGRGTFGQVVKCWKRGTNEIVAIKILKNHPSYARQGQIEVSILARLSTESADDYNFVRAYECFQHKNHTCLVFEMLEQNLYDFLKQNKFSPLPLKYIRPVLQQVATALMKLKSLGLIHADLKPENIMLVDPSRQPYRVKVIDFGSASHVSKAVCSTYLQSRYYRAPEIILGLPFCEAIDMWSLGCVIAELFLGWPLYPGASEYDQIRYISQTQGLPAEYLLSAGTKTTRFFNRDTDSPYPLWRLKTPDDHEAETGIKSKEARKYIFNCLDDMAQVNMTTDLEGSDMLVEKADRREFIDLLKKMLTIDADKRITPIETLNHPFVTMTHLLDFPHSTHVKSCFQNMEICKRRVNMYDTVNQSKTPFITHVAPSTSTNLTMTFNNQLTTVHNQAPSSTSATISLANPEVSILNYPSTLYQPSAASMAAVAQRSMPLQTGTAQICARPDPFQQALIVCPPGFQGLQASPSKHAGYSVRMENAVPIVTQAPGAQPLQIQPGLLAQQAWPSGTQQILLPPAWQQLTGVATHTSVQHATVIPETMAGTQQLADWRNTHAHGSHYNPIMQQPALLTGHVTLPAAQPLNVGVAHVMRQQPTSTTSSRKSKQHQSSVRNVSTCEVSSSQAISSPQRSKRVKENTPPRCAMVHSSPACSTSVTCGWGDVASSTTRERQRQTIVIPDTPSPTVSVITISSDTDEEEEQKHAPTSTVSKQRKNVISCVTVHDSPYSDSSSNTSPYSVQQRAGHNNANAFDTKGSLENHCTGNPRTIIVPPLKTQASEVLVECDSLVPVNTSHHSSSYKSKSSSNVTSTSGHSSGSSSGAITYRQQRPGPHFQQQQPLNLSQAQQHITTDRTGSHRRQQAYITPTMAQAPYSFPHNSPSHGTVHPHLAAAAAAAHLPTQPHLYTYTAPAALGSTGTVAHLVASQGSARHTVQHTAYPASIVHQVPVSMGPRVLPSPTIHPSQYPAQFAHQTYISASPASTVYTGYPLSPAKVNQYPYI

[20] = molecular target: Mu-type opioid receptor (Rattus norvegicus) (UniProt P33535); assay: Inhibition of MOPr desensitization (unknown origin) assessed as drop in maximum morphine response at 30 uM incubated for 15 mins relative to control
Target sequence in this assay (P33535 whole entry, looked up): as the sequence (P33535 whole entry) above

[21] = molecular target: Receptor tyrosine-protein kinase erbB-4 (Homo sapiens) (UniProt Q15303); assay: Inhibition of human HER4 assessed as remaining activity at 1 uM in presence of 32ATP relative to control; summary of the method: as §1
[22] = molecular target: Interleukin-1 receptor-associated kinase 4 (Homo sapiens) (UniProt Q9NWZ3); assay: Inhibition of human IRAK4 assessed as remaining activity at 1 uM in presence of 32ATP relative to control; summary of the method: as §1
Interleukin-1 receptor-associated kinase 4 (Homo sapiens), sequence (Q9NWZ3 whole entry): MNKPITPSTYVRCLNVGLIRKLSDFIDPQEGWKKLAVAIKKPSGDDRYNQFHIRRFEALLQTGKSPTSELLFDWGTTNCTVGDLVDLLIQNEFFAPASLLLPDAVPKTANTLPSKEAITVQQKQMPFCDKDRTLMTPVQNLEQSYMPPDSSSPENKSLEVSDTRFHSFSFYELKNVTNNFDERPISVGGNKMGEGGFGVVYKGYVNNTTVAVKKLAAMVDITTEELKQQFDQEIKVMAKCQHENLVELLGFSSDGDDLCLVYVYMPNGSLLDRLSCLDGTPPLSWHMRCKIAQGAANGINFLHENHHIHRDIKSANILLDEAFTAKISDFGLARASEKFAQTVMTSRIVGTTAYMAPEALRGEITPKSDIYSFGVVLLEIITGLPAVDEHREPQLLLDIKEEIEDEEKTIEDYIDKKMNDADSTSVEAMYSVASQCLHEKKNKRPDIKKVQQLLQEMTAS

[23] = molecular target: cAMP-dependent protein kinase (PKA) (Homo sapiens) (UniProt P22694+P17612+P22612); assay: Inhibition of PKA (unknown origin) at 1 uM in presence of 32ATP relative to control; assay type: protein assay; summary of the method: as §2
[24] = molecular target: Mitogen-activated protein kinase 14 (Homo sapiens) (UniProt Q16539); assay: Inhibition of human p38a MAPK assessed as remaining activity at 1 uM in presence of 32ATP relative to control; summary of the method: as §1
Mitogen-activated protein kinase 14 (Homo sapiens), sequence (Q16539 whole entry): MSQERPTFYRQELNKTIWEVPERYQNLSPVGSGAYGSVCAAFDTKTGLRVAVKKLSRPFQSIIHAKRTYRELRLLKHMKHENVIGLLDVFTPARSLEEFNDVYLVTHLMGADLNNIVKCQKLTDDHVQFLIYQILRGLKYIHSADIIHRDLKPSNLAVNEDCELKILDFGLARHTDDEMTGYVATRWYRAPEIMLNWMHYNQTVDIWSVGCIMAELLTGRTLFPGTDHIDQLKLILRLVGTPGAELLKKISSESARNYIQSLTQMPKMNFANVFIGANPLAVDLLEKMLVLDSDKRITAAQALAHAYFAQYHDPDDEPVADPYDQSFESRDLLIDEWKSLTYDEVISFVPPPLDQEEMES

[25] = molecular target: Aurora kinase B (Homo sapiens) (UniProt Q96GD4); assay: Inhibition of human Aurora B assessed as remaining activity at 1 uM in presence of 32ATP relative to control; summary of the method: as §2
[26] = molecular target: Serine/threonine-protein kinase Sgk1 (Homo sapiens) (UniProt O00141); assay: Inhibition of human SGK1 assessed as remaining activity at 1 uM in presence of 32ATP relative to control; summary of the method: as §1
Serine/threonine-protein kinase Sgk1 (Homo sapiens), sequence (O00141 whole entry, canonical isoform): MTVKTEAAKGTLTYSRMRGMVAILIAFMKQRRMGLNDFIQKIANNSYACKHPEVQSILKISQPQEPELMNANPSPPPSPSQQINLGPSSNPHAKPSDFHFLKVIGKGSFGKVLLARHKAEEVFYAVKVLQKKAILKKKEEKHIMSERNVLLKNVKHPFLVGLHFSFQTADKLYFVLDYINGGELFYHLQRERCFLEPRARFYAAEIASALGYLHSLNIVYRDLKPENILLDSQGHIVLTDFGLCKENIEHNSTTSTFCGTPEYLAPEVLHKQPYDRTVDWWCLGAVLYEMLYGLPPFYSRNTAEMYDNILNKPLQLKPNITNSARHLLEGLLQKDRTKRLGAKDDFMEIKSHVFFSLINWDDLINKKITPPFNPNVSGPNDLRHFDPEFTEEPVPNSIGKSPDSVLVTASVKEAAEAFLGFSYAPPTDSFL

[27] = molecular target: Casein kinase I isoform delta (Homo sapiens) (UniProt P48730); assay: Inhibition of human CK1delta assessed as remaining activity at 1 uM in presence of 32ATP relative to control; summary of the method: as §2
[28] = molecular target: Ribosomal protein S6 kinase alpha-5 (Homo sapiens) (UniProt O75582); assay: Inhibition of human MSK1 assessed as remaining activity at 1 uM in presence of 32ATP relative to control; summary of the method: as §1

Cn1c(CNc2cccc(C(=O)NCc3ccccc3C(F)(F)F)c2)nnc1-c1ccncc1
inhibition [1]: Active | Activity [2]: 103% | Activity [3]: 106% | Activity [4]: 85% | inhibition [5]: > 50% | Activity [6]: 103% | Activity [7]: 91% | Activity (Homo sapiens [8]): 82% | Activity [9]: 95% | Activity [10]: 88% | Activity [11]: 103% | inhibition [12]: inactive | Activity [13]: 69% | inhibition [14]: Active | Activity (Homo sapiens [15]): 79% | inhibition [16]: Active | Activity [17]: 113% | inhibition [18]: < 20% | Activity [19]: 103% | inhibition [20]: 44% | Activity [21]: 86% | Activity [22]: 96% | inhibition [23]: < 20% | Activity [24]: 101% | Activity [25]: 92% | Activity [26]: 31% | Activity [27]: 86% | Activity [28]: 10%
